Compound activity: PubChem BioAssay, Broad Institute
AF4-AF9 inh: inhibitors of human MLL-AF4/AF9 interaction | inhibition, % at 10 µM | AlphaScreen, biotin-AF4 peptide binding to FLAG-AF9 | AID 651704 | hit rate 0.47% among 350,000 | P42568;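 active = every replicate reaching a set inhibition limit, whatever the replicate mean, cut at about 25% in these data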
Target sequence (P42568 whole entry, looked up): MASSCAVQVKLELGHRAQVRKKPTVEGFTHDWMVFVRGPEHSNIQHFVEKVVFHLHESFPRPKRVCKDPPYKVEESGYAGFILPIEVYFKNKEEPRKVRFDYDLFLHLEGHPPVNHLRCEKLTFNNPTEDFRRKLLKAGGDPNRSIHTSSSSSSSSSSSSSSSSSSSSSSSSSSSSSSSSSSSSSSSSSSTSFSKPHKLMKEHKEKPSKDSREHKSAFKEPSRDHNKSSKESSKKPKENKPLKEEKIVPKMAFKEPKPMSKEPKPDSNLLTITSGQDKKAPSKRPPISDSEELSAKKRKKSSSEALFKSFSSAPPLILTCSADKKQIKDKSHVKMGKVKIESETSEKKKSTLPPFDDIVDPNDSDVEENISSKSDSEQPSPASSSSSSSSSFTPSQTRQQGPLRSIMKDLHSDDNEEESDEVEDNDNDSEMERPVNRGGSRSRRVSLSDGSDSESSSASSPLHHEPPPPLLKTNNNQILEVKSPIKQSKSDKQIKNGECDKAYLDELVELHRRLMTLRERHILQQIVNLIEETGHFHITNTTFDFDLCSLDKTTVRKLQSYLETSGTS
S100A4 inh HTS: blocks human S100A4 binding to myosin IIA peptide; hit rate 0.14% among 360,000; P26447; inhibition, % at 10.7 µM; S100A4/TAMRA-MyoIIA peptide fluorescence polarization;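 active = mean inhibition of at least 70% across replicates, with every replicate also reaching that level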
Target sequence (P26447 whole entry, looked up): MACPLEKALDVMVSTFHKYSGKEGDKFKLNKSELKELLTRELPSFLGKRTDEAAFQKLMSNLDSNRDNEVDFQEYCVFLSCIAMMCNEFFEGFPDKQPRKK
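Test system – S100A4 monomer (human) · Compound – single-point compound testing · Schedule – 5 min incubation before reading · Probe or stimulus – TAMRA-labelled myosin IIA heavy-chain peptide probe, 5 nM · Benchmarks – neutral control DMSO, positive control TFP · Medium – Calcium-containing HEPES buffer, pH 7.2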
SIRT5 block: inhibitors of human sirtuin-5 desuccinylase. Purified SirT5, succinyl-peptide AMC, trypsin-coupled fluorescence. inhibition, % at 15 µM. hit rate 1.1% among 330,000; in the data active = inhibition above about 15%
CaV13 ICDI inh: Primary screen for inhibitors of IQ motif and Ca2+-dependent inactivation inhibitor domain binding in CACNA1D, Förster resonance energy transfer in living cells, …. HEK cells, CFP/YFP FRET ICDI-IQ, plate reader, 10 min; percent FRET-ratio fall versus neutral wells. inhibition, % at 12.3 µM. AID 743397. hit rate 0.098% among 340,000;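 active = mean replicate inhibition of at least 30% and at least 1% of replicates passing that level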
DENV2 CPE: inhibitors of DENV2 cytopathic effect; DENV2-infected cells, cytopathic effect rescue, plate reader; CPE inhibition, % at 9.99 µM; hit rate 1.7% among 350,000; in the data active = CPE inhibition above about 20%, passing the limit was not always enough; tested in BHK-21 cells
Each line names hits and unclear results; the compound was inactive in the other large screens; ! = repeats disagree. A selection: hits, their analogues and other compounds. The true share with any hit is near 2.7%.

COCC(=O)Nc1ccc2c(c1)C(=O)N(C)[C@@H]1CC[C@H](CC(=O)Nc3ccccc3)O[C@@H]1CO2	none (no result: CaV13 ICDI inh)
COc1cccc(CN2CC(C(=O)N(C)CC3CCOCC3)CCC2=O)c1 (configuration not stated)	SIRT5 block 19.0
COc1ccccc1C#Cc1ccc([C@H]2[C@@H](CO)N3CCCCN(C(=O)C4CCCC4)C[C@@H]23)cc1	SIRT5 block 19 (no result: CaV13 ICDI inh)
CO[C@H]1CN(C)C(=O)c2ccc(NS(=O)(=O)c3cccc(C)c3)cc2OC[C@@H](C)NC[C@@H]1C	none (no result: CaV13 ICDI inh)
COCCCN1C(=O)C(CC(=O)NC(c2ccccc2)c2ccccc2)CC(C(=O)N(C(C)C)C(C)C)=C1C (configuration not stated)	DENV2 CPE 56.8
Cc1ccc(S(=O)(=O)NCC(=O)OCC(=O)NCc2ccc(F)cc2)cc1	SIRT5 block 33.7
CCN1CCN(CCc2nc3cc(NC(=O)COc4ccc(Cl)cc4)ccc3n2C)CC1	DENV2 CPE 25.3
Cc1ccccc1S(=O)(=O)N1CC(=O)N2[C@H](CO)[C@H](c3ccc(C#CCC(C)C)cc3)[C@H]2C1	none (no result: CaV13 ICDI inh)
C[C@@H]1CCCCO[C@H](CN(C)Cc2ccncc2)[C@@H](C)CN([C@H](C)CO)C(=O)c2cc(NC(=O)c3ccccc3)ccc2O1	none (no result: CaV13 ICDI inh)
CCC(=O)N1CC2(C1)[C@@H](c1ccccc1)[C@@H](CO)N2Cc1ccccc1OC	none (no result: CaV13 ICDI inh)
CCC1CCCCN1Cc1c(O)ccc2c(=O)c(-c3ccccc3OC)coc12 (configuration not stated)	AF4-AF9 inh 29.1
O=C(c1cccc(F)c1)N1CC[C@@H]2[C@H](CO)Nc3ccc(-c4ccc(F)cc4)cc3[C@@H]21	none (no result: CaV13 ICDI inh)
CCCC#Cc1cnc2c(c1)C(=O)N([C@@H](C)CO)C[C@@H](C)[C@H](CN(C)C(=O)NCCC)O2	none (no result: CaV13 ICDI inh)
COc1ccc(NC(=O)N2CCCCN3[C@H](C2)[C@@H](c2ccc(C#Cc4ccccc4)cc2)[C@@H]3CO)cc1	SIRT5 block 16 (no result: CaV13 ICDI inh)
CN1OC[C@@H]2CN(C(=O)NC3CCCCC3)[C@H](c3ccc(N4CCCCC4)cc3)C[C@@H]21	DENV2 CPE 22.3
CN1CCN(C(=O)C2CCN(c3ncc(C(F)(F)F)cc3Cl)CC2)CC1	SIRT5 block 37.4
CN(C)CCCNC(=O)C[C@@H]1CC[C@H](NS(=O)(=O)c2ccc(F)cc2)[C@@H](CO)O1	none (no result: CaV13 ICDI inh)
CN(C)CCN1CCN(C(c2ccnc3ccccc23)c2nnnn2-c2ccc3c(c2)OCCO3)CC1 (configuration not stated)	DENV2 CPE 22
CC[C@@H]1C=C(C(=O)O)[C@H](c2ccc3c(c2)OCO3)N1S(=O)(=O)c1ccc(C)cc1	S100A4 inh HTS inconclusive
C/C=C/c1ccc([C@H]2[C@@H](CNC(=O)C3CC3)N(C(=O)NCCC)[C@H]2CO)cc1	none (no result: CaV13 ICDI inh)
Cc1noc(C)c1NC(=O)Nc1ccc2c(c1)C(=O)N([C@H](C)CO)C[C@H](C)[C@H](CN(C)C(=O)c1ccccc1)OCCCC[C@H](C)O2	DENV2 CPE 39 (no result: CaV13 ICDI inh)
C[C@@H]1CN([C@@H](C)CO)C(=O)c2cccc(NC(=O)Nc3ccc4c(c3)OCO4)c2O[C@H]1CN(C)Cc1ccc2c(c1)OCO2	DENV2 CPE 22 (no result: CaV13 ICDI inh)
C[C@@H]1CN([C@@H](C)CO)C(=O)Cc2cc(NC(=O)C3CCCCC3)ccc2O[C@H]1CN(C)S(=O)(=O)c1ccc(F)cc1	none (no result: CaV13 ICDI inh)
Cc1cc2nc(-c3ccccc3)cc(=O)n2[nH]1	AF4-AF9 inh 49.5
CCCC#Cc1ccc2c(c1)O[C@@H](CN(C)Cc1ccccc1)[C@H](C)CN([C@@H](C)CO)S2(=O)=O	none (no result: S100A4 inh HTS, SIRT5 block, CaV13 ICDI inh, DENV2 CPE)
CNC[C@H]1Oc2c(NC(=O)c3cc(C)nn3C)cccc2C(=O)N([C@H](C)CO)C[C@H]1C	none (no result: CaV13 ICDI inh)
C[C@H]1CN([C@@H](C)CO)C(=O)c2cc(NS(=O)(=O)c3ccccc3)ccc2O[C@H]1CN(C)Cc1ccc(-c2ccccc2)cc1	none (no result: CaV13 ICDI inh)
COCC(=O)N1C[C@@H](C)[C@H](OC)CN(C)C(=O)c2cc(NC(=O)c3ccc(-c4ccccc4)cc3)ccc2OC[C@H]1C	none (no result: CaV13 ICDI inh)
C[C@H]1CN([C@@H](C)CO)C(=O)c2cc(C#CC3CC3)cnc2O[C@@H]1CN(C)C	DENV2 CPE 69.1 (no result: CaV13 ICDI inh)
Cc1ccc(S(=O)(=O)c2nc(Cc3ccccc3)oc2N2CCOCC2)cc1	SIRT5 block 18.3
CCCCCCCC/C=C\CCCCCCCC(=O)NCCO	DENV2 CPE inconclusive
OC[C@@H]1[C@@H](c2ccccc2)C2(CN(Cc3nccs3)C2)N1Cc1ccncc1	SIRT5 block 16 (no result: CaV13 ICDI inh)
COc1ccc(NC(=O)N(C)C[C@H]2Oc3c(NS(=O)(=O)c4ccc(F)cc4)cccc3C(=O)N([C@@H](C)CO)C[C@@H]2C)cc1	none (no result: AF4-AF9 inh, S100A4 inh HTS, SIRT5 block, CaV13 ICDI inh)
Cc1ccc(-n2ncc3c(=O)[nH]c(SCC(=O)N4CCC(C)CC4)nc32)cc1C	none
CCCCc1cn(C[C@H]2CC[C@@H]([C@@H]3CC[C@H](Cn4cc(CCCC)nn4)O3)O2)nn1	none
Cc1ccc(S(=O)(=O)Nc2ccc3c(c2)CC(=O)N([C@H](C)CO)C[C@@H](C)[C@@H](CN(C)Cc2ccncc2)O3)cc1	none (no result: CaV13 ICDI inh)
Cc1ccc(N2C3=C(C(=O)CC(C)(C)C3)C(c3cn(C)nc3C)C3=C2CC(C)(C)CC3=O)cc1	S100A4 inh HTS 112.2
C[C@@H]1CCCCO[C@@H](CN(C)C(=O)C2CCCCC2)[C@@H](C)CN([C@@H](C)CO)C(=O)c2cc(NC(=O)Nc3ccc(F)cc3)ccc2O1	DENV2 CPE 21 (no result: CaV13 ICDI inh)
C[C@H]1CN([C@@H](C)CO)C(=O)c2cccc(NC(=O)C3CCCCC3)c2O[C@@H]1CN(C)C(=O)Nc1ccc2c(c1)OCO2	DENV2 CPE 58.1 (no result: CaV13 ICDI inh)
OC[C@H]1[C@@H]2c3ccccc3NC[C@@H]2N1CC1CCOCC1	DENV2 CPE 22.1 (no result: CaV13 ICDI inh)
CCC(=O)N1[C@@H]2c3cccc(=O)n3C[C@H]1[C@H](CO)[C@H]2C(=O)N1CCCCC1	none (no result: CaV13 ICDI inh)
C/C=C/c1ccc([C@@H]2[C@@H](CO)N(C(=O)CC3CC3)C23CN(S(C)(=O)=O)C3)cc1	none (no result: CaV13 ICDI inh)
COc1ccccc1NC(=O)N1CCCCN2[C@H](C1)[C@@H](c1ccc(C#CC3CC3)cc1)[C@@H]2CO	S100A4 inh HTS 81 (no result: CaV13 ICDI inh)
CN(C)S(=O)(=O)c1ccc(Cl)c(NC(=O)CSc2nc3c(cc2C#N)C(=O)CC(C)(C)C3)c1	DENV2 CPE 30.8
COc1ccc(CN2CCC(=O)N([C@H](CO)c3ccccc3)CC2)cc1	DENV2 CPE 26
O=C(CCN1CCCCC1)NCC[C@@H]1CC[C@@H](NC(=O)C2CCCCC2)[C@H](CO)O1	none (no result: CaV13 ICDI inh)
